Screening results deposited in PubChem BioAssay by several laboratories.
Hits are enriched below; roughly 2% of the tested compounds scored in any of these assays.
CaV13 FRET inh: Primary screen for inhibitors of IQ motif and Ca2+-dependent inactivation inhibitor domain binding in CACNA1D, Förster resonance energy transfer in living cells, …; AID 743397; inhibition, % at 12.3 µM; HEK cells, CFP/YFP FRET ICDI-IQ, plate reader, 10 min; percent FRET-ratio fall versus neutral wells; 340,000 tested, 0.098% active;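 active = mean replicate inhibition of at least 30% and at least 1% of replicates passing that level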
XiGFP reactiv: activators of inactive X chromosome reactivation, primary screen, imaging, XiGFP fibroblasts, GFP high-content imaging, set 2; XiGFP mouse fibroblasts, % GFP-positive cells imaging, 3 d; cells co-treated with 5-aza-dC sensitizer; scaled so ellipticine positive control = 100%; activation, % at 7.58 µM; 360,000 tested, 0.055% active;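 active = mean normalized replicate activation at least 10% and every replicate at or above 10%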
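Schedule: 3 d treatment, 15 min room-temperature fixation; system: 68-5-11 XiGFP fibroblast line; buffer or medium: DMEM plus 5-aza-dC sensitizer; control set: ellipticine 6 µM positive control; compound: one concentration, pinned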
LGR2 antag: inhibitors of bursicon-induced LGR2 CRE-luciferase signal, primary screen, cell-based, HEK293, CRE-luciferase reporter, bursicon stimulation. bursicon-stimulated, 4 h. inhibition, % at 9.99 µM. 380,000 tested, 0.35% active. AID 720647, 2013;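 active = drop in luminescence signal, shown as inhibition above about 50% in the replicate tests, limit read from the data, passing the limit was not always enough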;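 also: agonist challenge used bursicon conditioned medium at about half maximal strength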
TWEAK-Fn14 inh: inhibitors of TWEAK-Fn14 signaling, primary screen, luciferase reporter cells, uHTS; inhibition, % at 10 µM; 360,000 tested, 2% active; TWEAK-stimulated Fn14 reporter cells, luciferase luminescence, 8 h; in the data active = inhibition above about 50%
TROY signal inh: inhibitors of TROY-driven NF-kB signaling, primary screen, Q293 LMP1-TROYcd cells, NF-kB luciferase, uHTS; 360,000 tested, 0.98% active; inhibition, % at 10 µM; Q293 LMP1-TROYcd NF-kB luciferase reporter, 4 h;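 active = compounds whose plate-normalised and pattern-corrected inhibition of the luciferase reporter signal at the single screening dose is 50% or more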
Large screens that a line does not name were inactive.

Brc1cc2c(cc1/C=N/Nc1nc3ccccc3s1)OCO2	TWEAK-Fn14 inh 57, TROY signal inh 79 (no result: CaV13 FRET inh, XiGFP reactiv)
N/C(=N\OC(=O)c1ccc(F)cc1)c1nonc1N	none
CC(C)C(=O)N1CCN(c2ccc(NC(=O)c3ccc4c(c3)OCCO4)cc2Cl)CC1	LGR2 antag 85, TWEAK-Fn14 inh 82, TROY signal inh 61 (no result: XiGFP reactiv)
CC(=O)c1c(O)c2ccccc2n(C2CCCCC2)c1=O	TWEAK-Fn14 inh 64.9, TROY signal inh 55.7 (no result: LGR2 antag)
COc1ccc(C(=O)/C=C/c2ccccc2)c(OC)c1	TWEAK-Fn14 inh 58.5 (no result: CaV13 FRET inh, XiGFP reactiv)
CO[C@@H](C(=O)N(C)C[C@H]1OCc2ccccc2-c2ccccc2C(=O)N([C@H](C)CO)C[C@@H]1C)c1ccccc1	none (no result: CaV13 FRET inh, TWEAK-Fn14 inh, TROY signal inh)
Cc1ccccc1Oc1ncnc(N)c1[N+](=O)[O-]	none
CC1=C(CC(=O)c2ccc(Cl)cc2)C(=O)c2ccccc2C1=O	TWEAK-Fn14 inh 72, TROY signal inh 70 (no result: XiGFP reactiv, LGR2 antag)
COc1c(Br)cc([N+](=O)[O-])c(OC)c1C(=O)NC(=O)Nc1cc(Cl)cc(Cl)c1	TROY signal inh 52 (no result: LGR2 antag)
CCC1C(=O)C(C)(C)C(=O)OC1c1ccc([N+](=O)[O-])cc1 (configuration not stated)	none
CCS(=O)(=O)N1CCC(C(=O)Oc2ccc(Br)cc2)CC1	TWEAK-Fn14 inh 79
Cc1noc(C)c1S(=O)(=O)Nc1ccc2c(c1)CC(=O)N([C@H](C)CO)C[C@@H](C)[C@@H](CN(C)S(=O)(=O)c1ccc(Cl)cc1)O2	none (no result: CaV13 FRET inh, TWEAK-Fn14 inh, TROY signal inh)
C(=NNc1ccc2ccccc2n1)c1ccccn1	LGR2 antag 99, TWEAK-Fn14 inh 101, TROY signal inh 83
C[C@H]1CN([C@@H](C)CO)C(=O)c2cccc(NS(=O)(=O)c3ccccc3)c2O[C@@H]1CN(C)Cc1ccncc1	none (no result: CaV13 FRET inh, TWEAK-Fn14 inh, TROY signal inh)
CC(=O)c1cc(O)c2ccccc2c1O	none
CC1=NN(c2ccccc2)C(=O)/C1=C/C=C/C=C/N(C)C	none
Cc1csc(N/N=C/c2ccccn2)n1	LGR2 antag 69, TWEAK-Fn14 inh 72
CC(=O)NNc1cc(N2CCOCC2)nc(N2CCOCC2)n1	CaV13 FRET inh active
c1ccc2sc(Sc3ncnc4sccc34)nc2c1	TWEAK-Fn14 inh 83
CC(C)NC(=O)N(O)C1N(Cc2ccc3c(c2)OCO3)C(=S)SC1(C)C (configuration not stated)	TWEAK-Fn14 inh 58 (no result: CaV13 FRET inh, XiGFP reactiv)
O=C(N/N=C/c1cc2cc3c(cc2nc1Cl)OCCO3)c1ccccc1O	none
COc1cccc(C(=O)CSc2nccn2C)c1	TWEAK-Fn14 inh 86
Cc1ccc2[nH]c(C)c(/C=N/Nc3nc4ccccc4s3)c2c1	TWEAK-Fn14 inh 60 (no result: XiGFP reactiv, LGR2 antag)
CC1=NN(c2ccc(C)cc2)C(=O)/C1=C\C=C\c1ccccc1	TWEAK-Fn14 inh 94
COc1cccc(CN(C)C(=O)c2ccc(OCC(=O)Nc3cccc(C(F)(F)F)c3)c(OC)c2)c1	TWEAK-Fn14 inh 61
CCC(=O)N1CC(=O)N2[C@H](CO)[C@@H](c3ccc(-c4ccc(C#N)cc4)cc3)[C@@H]2C1	none (no result: CaV13 FRET inh, TWEAK-Fn14 inh, TROY signal inh)
N/C(=N\OC(=O)COc1ccc(Br)cc1Cl)c1ccncc1	none
C=CCn1c(SCC(=O)Nc2ccccc2C)nc2sc(C)c(C)c2c1=O	none (no result: CaV13 FRET inh, XiGFP reactiv, LGR2 antag)
COc1ccc(S(=O)(=O)N2CCCC2CNC(=O)C(=O)NC2CCCC2)cc1 (configuration not stated)	CaV13 FRET inh 31
Cc1ccc(C2=NN(C(=O)CN3CCN(C4CCS(=O)(=O)C4)CC3)C(c3ccco3)C2)cc1 (configuration not stated)	TWEAK-Fn14 inh 71, TROY signal inh 66
O=C(NCC[C@@H]1CC[C@@H](NC(=O)c2ccccc2F)[C@@H](CO)O1)c1cnccn1	none (no result: CaV13 FRET inh, TWEAK-Fn14 inh, TROY signal inh)
C/C(=N\NC(=O)c1ccccc1O)c1cccs1	LGR2 antag 52, TWEAK-Fn14 inh 73
CO[C@@H]1CN(C)C(=O)c2cc(NS(=O)(=O)c3ccccc3F)ccc2OC[C@H](C)NC[C@@H]1C	none (no result: CaV13 FRET inh, TWEAK-Fn14 inh, TROY signal inh)
